Experimental data: ChEMBL document CHEMBL1955791, “Studies on gambogic acid (IV): Exploring structure-activity relationship with IκB kinase-beta (IKKβ)” (Eur J Med Chem, 2012)
Activity calls are given as the source filed them. The rule behind the calls is not given here.

Tests used:
[1] = molecular target: T1, Inhibitor of nuclear factor kappa-B kinase subunit beta (Homo sapiens, UniProt O14920); assay: Inhibition of IKK-beta using TMB substrate after 15 mins by spectrophotometer analysis
T1 sequence (O14920 whole entry): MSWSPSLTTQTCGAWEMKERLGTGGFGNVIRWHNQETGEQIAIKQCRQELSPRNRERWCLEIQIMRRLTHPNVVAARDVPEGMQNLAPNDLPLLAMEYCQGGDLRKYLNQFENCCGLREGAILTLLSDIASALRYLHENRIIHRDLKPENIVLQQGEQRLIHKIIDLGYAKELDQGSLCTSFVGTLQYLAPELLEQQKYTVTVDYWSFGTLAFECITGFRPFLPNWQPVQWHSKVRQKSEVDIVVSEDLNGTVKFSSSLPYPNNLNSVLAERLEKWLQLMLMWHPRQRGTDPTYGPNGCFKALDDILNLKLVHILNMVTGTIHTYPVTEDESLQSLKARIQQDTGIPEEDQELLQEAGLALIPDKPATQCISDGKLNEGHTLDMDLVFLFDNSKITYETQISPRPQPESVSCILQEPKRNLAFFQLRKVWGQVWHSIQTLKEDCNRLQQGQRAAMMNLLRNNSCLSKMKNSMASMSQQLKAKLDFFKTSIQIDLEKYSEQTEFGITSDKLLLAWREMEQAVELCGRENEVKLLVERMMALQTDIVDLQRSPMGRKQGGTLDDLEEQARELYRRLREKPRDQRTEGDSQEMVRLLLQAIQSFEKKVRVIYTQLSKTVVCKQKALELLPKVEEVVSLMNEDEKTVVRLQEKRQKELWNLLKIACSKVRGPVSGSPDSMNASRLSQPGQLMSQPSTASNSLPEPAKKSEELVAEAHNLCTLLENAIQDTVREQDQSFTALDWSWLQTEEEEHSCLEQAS
Method in brief: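 Kit-supplied IKKβ (50 ng in 4× reaction cocktail) preincubated with test sample 5 min at room temperature. 2× ATP/biotinylated substrate peptide cocktail added, 30 min at room temperature, stopped with 50 mM EDTA pH 8. Product captured on streptavidin plate, probed with anti-phospho-IκBα (Ser32) then HRP anti-rabbit IgG. TMB developed 15 min, read at 450 nm.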

[2] = system: A549; assay: Antiproliferative activity against human A549 cells after 24 hrs by MTT assay; format: functional, cell-based; conditions: A549, 24 h
Method in brief: (§1)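 Test agents diluted in culture medium, 24 h exposure. Viability read colorimetrically by MTT; vitality index (%) = A_treatment/A_control × 100; IC50 reported.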

[3] = system: U-251; assay: Antiproliferative activity against human U251 cells after 24 hrs by MTT assay; format: functional, cell-based; conditions: U-251, 24 h; method in brief: as §1
[4] = system: A549; assay: Inhibition of NF-kappaB activation in human A549 cells assessed as inhibition of TNFalpha/IFNgamma/IL-1beta-induced NF-kappaB nuclear translocation treated 2 hrs before TNFalpha/IFNgamma/IL-1beta stimulation measured after 30 mins; format: cell-based
Method in brief: (§2)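 A549 cells plated at 9000 per well, serum-starved 18 h, then given compound at graded concentrations for 2 h at 37 °C. Stimulated 30 min at 37 °C with TNFα 50 ng/mL, IFN-γ 100 U/mL and IL-1β 100 U/mL. Fixed, permeabilised and immunostained for NF-κB. High-content imaging read-out was the nuclear/cytoplasmic NF-κB fluorescence ratio, taken as the translocation inhibition rate.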

[5] = system: A549; assay: Inhibition of NF-kappaB activation in human A549 cells assessed as inhibition of TNFalpha/IFNgamma/IL-1beta-induced NF-kappaB nuclear translocation at 5 uM treated 2 hrs before TNFalpha/IFNgamma/IL-1beta stimulation measured after 30 mins; format: cell-based; method in brief: as §2
[6] = system: A549; assay: Inhibition of NF-kappaB activation in human A549 cells assessed as inhibition of TNFalpha-induced p65 nuclear translocation treated 4 hrs before TNFalpha stimulation measured after 30 mins by Western blotting; format: cell-based
Method in brief: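 A549 cells either untreated or pretreated with compound for 4 h at 37 °C, then given TNFα 50 ng/mL for 30 min. Cytoplasmic and nuclear extracts were western-blotted for p65, with β-actin (cytoplasm) and histone (nucleus) as loading controls.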

[7] = molecular target: T2, NF-kappa-B inhibitor alpha (Homo sapiens) (UniProt P25963); assay: Inhibition of TNF-alpha-induced IkappaBalpha degradation in human A549 cells at 4 to 8 uM treated 4 hrs before TNFalpha stimulation measured after 30 mins by Western blotting; format: cell-based
T2 sequence (whole entry): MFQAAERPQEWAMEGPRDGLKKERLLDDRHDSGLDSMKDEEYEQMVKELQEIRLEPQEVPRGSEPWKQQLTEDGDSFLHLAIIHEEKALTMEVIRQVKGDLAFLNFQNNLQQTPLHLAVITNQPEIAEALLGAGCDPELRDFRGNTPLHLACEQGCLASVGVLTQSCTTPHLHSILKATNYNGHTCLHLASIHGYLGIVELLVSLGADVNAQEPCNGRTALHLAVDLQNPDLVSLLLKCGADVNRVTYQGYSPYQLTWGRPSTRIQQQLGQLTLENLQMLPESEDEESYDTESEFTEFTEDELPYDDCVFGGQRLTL
Method in brief: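 A549 cells incubated 4 h with 4 or 8 μM compound, then exposed to TNF 0.1 ng/mL for various times. Cytoplasmic IκBα was followed by western blot.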

[8] = molecular target: T2, NF-kappa-B inhibitor alpha (Homo sapiens); assay: Inhibition of TNF-alpha-induced IkappaBalpha phosphorylation in human A549 cells at 4 to 8 uM treated 4 hrs before TNFalpha stimulation measured after 30 mins by Western blotting; format: cell-based
[9] = system: U-251; assay: Induction of apoptosis in human U251 cells assessed as morphological changes at 8 uM after 24 hrs by inverted light microscopic analysis; format: functional, cell-based
Method in brief: (§3)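 U251 cells in DMEM with 10% fetal calf serum under 5% CO2, exposed to compound for 24 h. Cell shape (rounding, shrinkage) inspected and photographed under an inverted light microscope at 200×, compared against untreated cells.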

[10] = system: U-251; assay: Induction of apoptosis in human U251 cells assessed as morphological changes at 4 to 64 uM after 24 hrs by inverted light microscopic analysis; format: functional, cell-based; method in brief: as §3
[11] = system: U-251; assay: Induction of apoptosis in human U251 cells assessed as appearance of nuclear condensation and apoptotic bodies at 4 to 64 uM after 24 hrs by DAPI staining; format: functional, cell-based
Method in brief: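 Treated U251 cells stained with DAPI and examined by fluorescence microscopy at 400× for bright condensed nuclei and apoptotic bodies.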

[12] = system: U-251; assay: Induction of apoptosis in human U251 cells assessed as increase in early and median apoptotic cells at 4 to 16 uM after 24 hrs using Annexin V/propidium iodide staining by flow cytometry; format: functional
Method in brief: (§4)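 U251 cells (DMEM, 10% fetal calf serum, 5% CO2) treated 24 h, washed with PBS and resuspended in binding buffer (pH 7.5, 10 mM HEPES, 2.5 mM CaCl2, 140 mM NaCl). Stained with Annexin V-FITC then PI for 10 min in the dark at room temperature, then analysed by flow cytometry. Lower-right quadrant counted as early/median apoptotic; upper-right as late apoptotic/necrotic.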

[13] = system: U-251; assay: Induction of apoptosis in human U251 cells assessed as increase in late apoptotic and necrotic cells at 4 to 16 uM after 24 hrs using Annexin V/propidium iodide staining by flow cytometry; format: functional; method in brief: as §4

Row | Compound | IC50 [1] [µM] | IC50 [2] [µM] | IC50 [3] [µM] | other results
1 | CC(C)=CC[C@@]12OC(C)(C)[C@@H]3C[C@@H](C=C4C(=O)c5ccccc5O[C@]431)C2=O | 24.2 | 1.93 | 18.7 | –
2 | CC(C)=CC[C@@]12OC(C)(C)[C@@H]3C[C@@H](C=C4C(=O)C=C(c5ccccc5)O[C@]431)C2=O | 41.7 | 27.5 | 40.2 | –
3 | CC(C)=CCc1c(O)cc2c(c1O)C(=O)C1=C[C@@H]3C[C@H]4C(C)(C)O[C@@](CC=C(C)C)(C3=O)[C@@]14O2 | 10.8 | 14.4 | 22.4 | –
4 | O=c1cc(-c2ccccc2)oc2c(O)c(O)ccc12 [7,8-DIHYDROXYFLAVONE] | 9.82 | 37.2 | 50.1 | –
5 | CC(C)=CCC[C@]1(C)C=Cc2c(O)c3c(c(CC=C(C)C)c2O1)O[C@]12C(=C[C@@H]4C[C@H]1C(C)(C)O[C@@]2(C/C=C(/C)C(=O)O)C4=O)C3=O [GAMBOGIC ACID] | 3.07 | 1.1 | 2.56 | inhibition [4]: Dose-dependent effect; inhibition [5]: 50.2%; inhibition [6]: Dose-dependent effect; inhibition [7]: Active; inhibition [8]: Active; Activity [9]: Active
6 | CC(C)=CC[C@@]12OC(C)(C)[C@@H]3C[C@@H](C=C4C(=O)c5c(O)cc(O)cc5O[C@]431)C2=O | 3.52 | 2.67 | 7.32 | Activity [10]: Active; Activity [11]: Active; Activity [12]: 58.21%; Activity [13]: 34.24%
7 | CC(C)=CC[C@@]12OC(C)(C)[C@@H]3C[C@@H](C=C4C(=O)c5c(O)cccc5O[C@]431)C2=O | 8.17 | 0.7 | 9.05 | –
8 | CC(C)=CCc1cc(C2=CC(=O)C3=C[C@@H]4C[C@H]5C(C)(C)O[C@@](CC=C(C)C)(C4=O)[C@@]35O2)ccc1O | 25.3 | 15.5 | 18.7 | –
9 | CC(C)=CCc1c(O)cc(O)c2c1O[C@]13C(=C[C@@H]4C[C@H]1C(C)(C)O[C@@]3(CC=C(C)C)C4=O)C2=O | 6.6 | 3.58 | 8.57 | –
10 | CC(C)=CC[C@@]12OC(C)(C)[C@@H]3C[C@@H](C=C4C(=O)CC(C)O[C@]431)C2=O (stereo partly drawn) | 40.3 | 60.3 | 82.4 | –
11 | CC(C)=CCc1c(O)cc(O)c2c(=O)c3ccccc3oc12 | 13.1 | 34.9 | 46.8 | –
